# High-throughput results deposited in PubChem by several laboratories.
# Rows were chosen to be rich in hits. Some 2.1% of all compounds tested hit in one or more screens of this group.
# MEKK2 mut-MEK5 = MEK5 binding signal on mutant MEKK2 PB1, primary screen, biochemical, multiplex bead flow cytometry, Alexa488-MEK5; Alexa488-MEK5 binding to MEKK2 mutant; percent response, % at 10 µM; 290,000 compounds, 0.35% hits; AID 1530, 2009; in the data active = percent response above about 24%, passing the limit was not always enough
# GSK3B inh = human GSK3beta kinase inhibitors, primary screen, biochemical, cell-free homogeneous, HTS. GST-GSK3beta kinase, ADP-Glo luminescence, 60 min; hits give low values. Glycogen synthase kinase-3 beta (Homo sapiens), P49841. activity score (negative = inhibition), % at 10 µM. 300,000 compounds, 0.038% hits;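 active = more than half of replicate wells score below -50%, meaning over 50% inhibition versus plate controls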
#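 Test system – GST-tagged human GSK3beta kinase, cell-free · Incubation – 60 min enzyme reaction, room temperature · Signal – ADP-Glo luminescence · Also added – peptide substrate and ATP at 25 µM · Controls – DMSO neutral wells and GW8510 at 20 µM as positive · Buffer or medium – Tris/MgCl2 kinase buffer · Measure – Luminescence-derived activity versus plate DMSO and GW8510 wells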
# MEKK2 WT-MEK5 = modulators of MEK5 binding to wildtype MEKK2, primary screen, biochemical, multiplex bead flow cytometry, Alexa488-MEK5; Alexa488-MEK5 binding to MEKK2 WT; actives lie on both sides; Mitogen-activated protein kinase kinase kinase 2 (Homo sapiens), Q9Y2U5; binding response (% of control), % at 10 µM; 290,000 compounds, 1.1% hits; in the data active = binding response below about 67% or above about 130%
# MEKK3 PB1 HTS = modulators of MEKK3-MEK5 PB1 binding, primary screen, biochemical, wildtype MEKK3, multiplex bead flow cytometry, Alexa488-MEK5. Mitogen-activated protein kinase kinase kinase 3 (Homo sapiens), Q99759. bead-based flow cytometry, Alexa488-MEK5 binding to MEKK3; actives lie on both sides; 0 = blocked by unlabeled MEK5, 100 = vehicle. binding response (% of control), % at 10 µM. 290,000 compounds, 1.4% hits;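 active = binding response more than 3 SD above or below the average of its plate-row segment, actives on both sides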;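 note: Alexa488 bead fluorescence after subtracting the streptavidin-only scavenger bead signal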
# GSK3 alpha inh = blockers of GSK3A enzyme activity – biochemical, luminescence, cell-free homogeneous, HTS, primary screen; Glycogen synthase kinase-3 alpha (Homo sapiens), P49840; GSK-3 alpha kinase, ADP-Glo luminescence, 60 min; inhibition, % at 10 µM; 320,000 compounds, 0.1% hits;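 active = more than half of replicates show inhibition above 20%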;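 note: GST-tagged GSK-3 alpha with peptide substrate and 25 µM ATP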
# Target sequence (P49840 whole entry, looked up): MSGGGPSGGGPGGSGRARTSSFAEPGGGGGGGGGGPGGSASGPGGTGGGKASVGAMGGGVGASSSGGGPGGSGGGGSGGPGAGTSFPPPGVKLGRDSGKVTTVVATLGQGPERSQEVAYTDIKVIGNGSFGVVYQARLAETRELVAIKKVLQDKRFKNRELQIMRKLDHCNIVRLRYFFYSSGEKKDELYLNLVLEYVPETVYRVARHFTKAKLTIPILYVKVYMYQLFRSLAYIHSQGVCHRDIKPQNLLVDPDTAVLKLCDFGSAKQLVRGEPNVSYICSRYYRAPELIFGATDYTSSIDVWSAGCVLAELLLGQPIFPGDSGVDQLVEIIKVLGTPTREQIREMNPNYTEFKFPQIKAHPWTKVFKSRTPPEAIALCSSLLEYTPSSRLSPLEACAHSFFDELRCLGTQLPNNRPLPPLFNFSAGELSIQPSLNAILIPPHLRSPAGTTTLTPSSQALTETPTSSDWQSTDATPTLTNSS
# STK33 kinase inh = inhibitors of purified STK33 kinase, primary screen, biochemical, ADP-Glo luminescence, homogeneous, cell-free; Serine/threonine-protein kinase 33 (Homo sapiens), Q9BYT3; MBP phosphorylation; inhibition, % at 10 µM; 320,000 compounds, 0.073% hits;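 active = inhibition at or above 25%, using the most active replicate where run in duplicate; inactive = inhibition below 25%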
# MEKK2wt confirm = modulators of MEK5 binding to wildtype MEKK2, confirmation, biochemical, single concentration, multiplex bead flow cytometry | shares compounds with MEKK3 PB1 HTS | Alexa488-MEK5 binding to MEKK2 WT; actives lie on both sides | binding response (% of control), % at 10 µM | 5,900 compounds, 2.4% hits | AID 1892, 2009; in the data active = binding response below about 16% or above about 210%; inactive = in between
# MEKK2mut confirm = mutant MEKK2 PB1-MEK5 binding signal retest – biochemical, single concentration, multiplex bead flow cytometry, confirmation. Alexa488-MEK5 binding to MEKK2 mutant. 5,900 compounds, 2% hits. shares compounds with MEKK3 PB1 HTS. percent response, % at 10 µM; in the data active = percent response mostly above about 71%, no sharp cut-off; inactive = mostly below about 38%;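 note: higher means compound restores mutant binding toward wildtype level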
# MEKK3-MEK5 inh = MEKK3 wild-type PB1 binding to MEK5, inhibitors, confirmation, biochemical, bead multiplex flow cytometry, single concentration, wildtype | 5,900 compounds, 1.8% hits | Alexa488-MEK5 binding to MEKK3; hits give low values | shares compounds with MEKK3 PB1 HTS | binding response (% of control), % at 10 µM;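 active = binding response below 72% of control, or above a set upper limit, though filed actives all read lower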;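 note: lower values mean stronger disruption of MEK5 binding to MEKK3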
# Hits are given with their value; 0 = inactive; - = not tested or not shown; ! = a repeat was not active; [ ] = remark or other dose.
SMILES,MEKK2 mut-MEK5,GSK3B inh,MEKK2 WT-MEK5,MEKK3 PB1 HTS,GSK3 alpha inh,STK33 kinase inh,MEKK2wt confirm,MEKK2mut confirm,MEKK3-MEK5 inh
CNC(=S)N(Cc1ccc(OC)cc1)C1CC(=O)N(c2ccc(Cl)cc2)C1=O (stereo not given),-,0,-,-,0,0,-,-,-
Cn1c(N/N=C\c2cccc(O)c2)cc(=O)n(C)c1=O,0,0,0,146.0,0,0,0,0,0
Cc1cc(NS(=O)(=O)c2cccs2)no1,0,0,2.0[inhibitor],2.0[inhibitor],0,0,0,0,0
O=[N+]([O-])c1ccc2sc(SCc3nc4ccccn4c3Br)nc2c1,0,0,0,138,0,0,0,0,0
C/C(=C/C(=O)N1CCc2ccccc21)C(=O)O,0,0,0,145,0,0,0,0,0
CCOc1ccc(Cl)cc1CSc1ncn[nH]1,0,0,1.0[inhibitor],1.0[inhibitor],0,0,0,0,0
O=C(NC1(C(F)(F)F)NC(=O)N(C2CCCCC2)C1=O)C1CC1 (stereo not given),0,0,0,0,0,0,-,-,-
Cc1onc(-c2ccccc2)c1C(=O)NC(=S)NNC(=O)c1ccncc1,0,0,0,131,0,0,0,0,0
O=C(Cc1ccccc1Cl)Nc1cccc(S(=O)(=O)N2CCCCCC2)c1,-,-,-,-,0,0,-,-,-
COCc1cc(N2CCN(c3ccccc3F)CC2)nc(-c2ccccc2)n1,0,0,6.0[inhibitor],4.0[inhibitor],0,0,0,0,0
COCCCNC(=O)CN(Cc1ccccc1)S(=O)(=O)c1ccccc1,27,0,0,0,0,0,0,0,0
C=CCn1c(-c2ccc(Cl)cc2)c[nH]c1=S,0,0,0,0,0,0,-,-,-
O=C(CSc1n[nH]c(=O)n1Cc1ccco1)c1ccc(F)cc1,0,0,0,131,0,0,0,0,0
COCCn1cnc2c1c(=O)[nH]c(=O)n2Cc1ccccc1,0,0,0,0,0,0,-,-,-
O=c1[nH]n2c(=O)c3c([nH]c2c1N=Nc1cccc(Cl)c1)CCCC3,0,0,0,48.0[inhibitor],0,0,0,0,0
COCC(COS(N)(=O)=O)Cc1ccccc1 (stereo not given),0,0,139,0,0,0,0,0,0
Cc1cc(C)c[n+](-c2[nH]c(=O)sc2/C=N/NC([S-])=Nc2ccccc2)c1,0,0,0,136,-,-,0,0,0
Cn1nccc1C(=O)NC1CCCc2c1cnn2-c1ccc(C(C)(C)C)cc1 (stereo not given),0,0,0,0,0,0,-,-,-
O=C(O)c1ccc(N=Cc2c(O)ccc3ccccc23)cc1,0,0,0,0,0,0,-,-,-
CCOc1ccc2nc(N(CCCN(C)C)C(=O)c3ccc(S(=O)(=O)N4CCc5ccccc5C4)cc3)sc2c1,0,0,168.0,0,0,0,0,0,0
O=C(CN1CCCC(O)C1)N1c2ccccc2Sc2ccc(C(F)(F)F)cc21 (stereo not given),0,0,0,0,0,0,-,-,-
CC(C)CN1CCNC(=O)C1CC(=O)NCc1cnn(-c2cccc(F)c2)c1 (stereo not given),0,0,138,0,0,-,0,0,0
O=C1c2cccnc2C(Nc2ccc(Cl)cc2)N1Cc1cccs1 (stereo not given),0,0,54[inhibitor],75[inhibitor],0,0,0,0,0
CN(C)CCCNC(=O)c1ccc(-c2nc(-c3ccc(Cl)cc3)cs2)cc1,0,0,252.0,0,0,0,0,0,0
C/C(CCS(=O)(=O)c1ccccc1)=N/O,0,0,0,0,0,0,-,-,-
SMILES,MEKK2 mut-MEK5,GSK3B inh,MEKK2 WT-MEK5,MEKK3 PB1 HTS,GSK3 alpha inh,STK33 kinase inh,MEKK2wt confirm,MEKK2mut confirm,MEKK3-MEK5 inh
CC/C(=C(\c1ccc(O)cc1)c1ccc(OCCN(C)C)cc1)c1ccccc1,0,0,180.0,0,0,0,0,0,0
Cc1ccc(NC(=O)COC(=O)CCc2c(C)nc3ncnn3c2C)cc1,-,-,-,-,0,0,-,-,-
CC1C(=O)N2CCCc3cc(S(=O)(=O)N4CCN(c5ccccc5F)CC4)cc1c32 (stereo not given),0,0,0,0,0,0,-,-,-
O=C(C1CCN(S(=O)(=O)c2ccccc2)CC1)N1CCCCCC1,0,0,0,0,0,0,-,-,-
COC(=O)c1ccccc1NC(=S)N1CCN(c2ccccc2)CC1,0,0,0,0,0,0,-,-,-
CCOC(=O)C1(Cc2cccc(OC)c2)CCN(Cc2cccc3c2OCO3)CC1,0,0,0,0,0,0,-,-,-
CCCNC(=O)Nc1nnc(C2CC2)s1,0,0,0,0,0,0,-,-,-
c1ccc(-c2ccc(OCCCNC3CCCC3)cc2)cc1,0,0,0,0,0,0,-,-,-
CCOCc1nnc(NC(C)=O)s1,0,0,0,0,0,0,-,-,-
O=C(NCCc1ccccc1)c1cc(-c2ccccc2)c(N2CCOCC2)s1,-,0,-,-,0,0,-,-,-
CC(C)CC(=O)NC(=S)Nc1ccc(N2CCOCC2)c(Cl)c1,0,0,0,0,0,0,-,-,-
O=C(C[n+]1cnn(CC(=O)c2ccc(Cl)cc2Cl)c1)c1ccc([N+](=O)[O-])cc1,0,0,157,0,0,0,0,0,0
CNC(=S)N(CCc1c(C)[nH]c2ccc(Cl)cc12)Cc1cccnc1,0,0,0,0,0,0,-,-,-
CC1CN(CCCCOc2ccc(Cl)c3ccccc23)CC(C)O1 (stereo not given),0,-,162,0,0,0,0,0,0
CCNc1ccc(C(=O)N/N=C/c2c(C)nn(-c3ccccc3)c2N2CCCC2)cc1[N+](=O)[O-],0,0,0,138,0,0,0,0,0
CC(C(=O)NCCN1C(=O)S/C(=C\c2cccs2)C1=O)N1C(=O)c2ccccc2C1=O (stereo not given),0,0,0,146,0,0,0,0,0
C=C(C)CSc1nc2sc3c(c2c(=O)n1-c1ccc(OC)cc1)CCN(C)C3,0,0,0,0,0,0,-,-,-
